Laboratory results published in ChEMBL document CHEMBL3286332, “Synthesis and radical scavenging activity of phenol-imidazole conjugates” (Bioorg Med Chem Lett, 2014).

Key:
Format in all cases: functional
[1] = Antioxidant activity assessed as hydroxyl radical scavenging activity at 5 uM after 1 hr by 2-Deoxy-D-ribose degradation assay in presence of FeCl3
In short: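 Hydroxyl radical attack on 2-deoxy-D-ribose in 10 mM KH2PO4-KOH pH 7.4 with FeCl3 made up in buffer (no EDTA), H2O2, ascorbic acid and 5 μM compound from DMSO. Incubated 1 h at 37 °C. TBA/TCA was added, the mixture heated at 100 °C for 15 min, and MDA read at 535 nm. Result is percent protection against the compound-free control. Triplicate.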

[2] = system: Radical scavenging activity; assay: Antioxidant activity assessed as DPPH free radical scavenging activity measured as remaining DPPH at 100 uM after 60 mins by spectrophotometric analysis relative to control
In short: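 100 μM compound in ethanol mixed 1:9 with 0.002% (w/v) ethanolic DPPH. Absorbance at 517 nm after 60 min, compared with an ethanol control. Value is percent of DPPH remaining, run in triplicate.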

[3] = Antioxidant activity assessed as hydroxyl radical scavenging activity at 5 uM after 1 hr by 2-Deoxy-D-ribose degradation assay in presence of FeCl3 and EDTA
In short: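 The 1 mL mixture held 10 mM KH2PO4-KOH pH 7.4, 2-deoxy-D-ribose, FeCl3 made up in 2 mM Na2EDTA, H2O2, ascorbic acid and 5 μM compound added from DMSO. It was incubated 1 h at 37 °C, then thiobarbituric acid in NaOH and trichloroacetic acid were added and it was heated 15 min at 100 °C. Absorbance was read at 535 nm. Controls: no compound (100% MDA) and no deoxyribose (blank). Triplicate.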

[4] = system: Radical scavenging activity; assay: Antioxidant activity assessed as DPPH free radical scavenging activity after 60 mins by spectrophotometric analysis
In short: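 Compound in ethanol, 1 to 100 μM, combined 1:9 with 0.002% (w/v) ethanolic DPPH; absorbance read at 517 nm after 60 min against an ethanol-only control. Triplicate measurements. Inhibition of discoloration expressed as percent of control; IC50 (concentration scavenging 50% of DPPH) obtained from the inhibition curve.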

[5] = system: Radical scavenging activity; assay: Antioxidant activity assessed as DPPH free radical scavenging activity measured as remaining DPPH at 10 uM after 5 mins by spectrophotometric analysis relative to control
[6] = system: Radical scavenging activity; assay: Antioxidant activity assessed as DPPH free radical scavenging activity measured as remaining DPPH at 10 uM after 2 mins by spectrophotometric analysis relative to control
[7] = system: Radical scavenging activity; assay: Antioxidant activity assessed as DPPH free radical scavenging activity measured as remaining DPPH at 100 uM after 5 mins by spectrophotometric analysis relative to control

SMILES | IC50 [4] | Activity [1] | DPPH remaining [2] | Activity [3] | Activity [5] | Activity [6] | Activity [7]
COc1cc(C=O)ccc1O |  | 30% | 97.6% | 37% |  |  | 
COc1ccc(-n2cnc(C#N)c2/N=C/c2ccc(O)c(OC)c2)cc1 |  | 12% | 88.6% | 47% |  |  | 
N#Cc1ncn(-c2ccc(F)cc2)c1N |  | 19% | 94.1% | 50% |  |  | 
COc1ccc(-n2cnc(C#N)c2/N=C/c2c(O)cc(O)cc2O)cc1 |  | 16% | 48.3% | 62% |  |  | 
N#Cc1ncn(-c2ccc(O)cc2)c1/N=C/c1ccc(O)c(O)c1O | 7.2 µM | 28% |  | 38% | < 50% |  | 
Cn1cnc(C#N)c1N |  | 23% | 94.2% | 54% |  |  | 
O=Cc1ccc(O)c(O)c1 [PROTOCATECHUALDEHYDE] | 5.4 µM | 35% |  | 51% |  |  | 
COc1ccc(-n2cnc(C#N)c2N)cc1 |  | 29% | 94.2% | 46% |  |  | 
N#Cc1ncn(-c2ccc(O)cc2)c1/N=C/c1ccc(O)c(O)c1 | 3.2 µM | 38% |  | 60% | < 50% | < 50% | 
O=Cc1ccc(O)c(O)c1O | 11.6 µM | 34% |  | 46% |  |  | 
N#Cc1ncn(-c2ccc(O)cc2)c1/N=C/c1c(O)cc(O)cc1O |  | 17% | 45.9% | 55% |  |  | < 50%
O=Cc1c(O)cc(O)cc1O |  | 36% | 91.2% | 42% |  |  | 
N#Cc1ncn(-c2ccc(O)cc2)c1N |  | 57% | 94.8% | 47% |  |  | 
N#Cc1ncn(-c2ccc(F)cc2)c1/N=C/c1ccc(O)c(O)c1O | 8.4 µM | 34% |  | 53% |  |  | 
Cn1cnc(C#N)c1/N=C/c1c(O)cc(O)cc1O |  | 18% | 49.9% | 54% |  |  | 

Second part, led by results:

IC50 [4] | SMILES | Activity [1] | DPPH remaining [2] | Activity [3] | Activity [5] | Activity [6] | Activity [7]
6 µM | O=Cc1cc(O)c(O)c(O)c1 | 38% |  | 50% |  |  | 
4.1 µM | COc1ccc(-n2cnc(C#N)c2/N=C/c2ccc(O)c(O)c2)cc1 | 17% |  | 61% |  |  | 
7.3 µM | COc1ccc(-n2cnc(C#N)c2/N=C/c2ccc(O)c(O)c2O)cc1 | 25% |  | 57% |  |  | 
4.4 µM | N#Cc1ncn(-c2ccc(F)cc2)c1/N=C/c1ccc(O)c(O)c1 | 11% |  | 58% |  |  | 
4.8 µM | N#Cc1ncn(-c2ccc(O)cc2)c1/N=C/c1cc(O)c(O)c(O)c1 | 51% |  | 49% | < 50% | < 50% | 
5.8 µM | N#Cc1ncn(-c2ccc(F)cc2)c1/N=C/c1cc(O)c(O)c(O)c1 | 30% |  | 54% |  |  | 
3.8 µM | Cn1cnc(C#N)c1/N=C/c1ccc(O)c(O)c1 | 27% |  | 52% |  |  | 
7 µM | Cn1cnc(C#N)c1/N=C/c1ccc(O)c(O)c1O | 37% |  | 54% |  |  | 
9.5 µM | Cc1c(C)c2c(c(C)c1O)CCC(C)(C(=O)O)O2 (centres undefined) [TROLOX] | 31% |  | 53% |  |  | 
4 µM | COc1ccc(-n2cnc(C#N)c2/N=C/c2cc(O)c(O)c(O)c2)cc1 | 42% |  | 51% |  |  | 
4.7 µM | Cn1cnc(C#N)c1/N=C/c1cc(O)c(O)c(O)c1 | 44% |  | 54% |  |  | 
